Test results as given in ChEMBL document CHEMBL5303300, “EUbOPEN Chemogenomics Library - Multiplex” (2023).
Several values for one entry are separate records, joined by “and”; a condition that tells them apart may be missing. Equal entries are not always repeated.

Test system: Fibroblast
Experiment: Multiplex assay against human fibroblast
Assay type: toxicity, cell-based
Settings: number of replicates 2
Procedure, shortened: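 Hoechst33342, BioTracker Green Microtubule Cytoskeleton Dye, MitoTracker Red and Annexin V Alexa Fluor 680 were added to live cells at seeding, and imaging on a CQ1 microscope at 37°C and 5% CO2 followed compound addition. Gating by CellPathfinder machine learning separated cells into Hoechst high-intensity objects or normal cells, then normal cells into healthy, pyknosed or fragmented nuclei, then pyknosed cells into mitotic or apoptotic. Per cents of healthy-nucleus cells are reported for the tubulin, mitochondrial-mass and membrane-permeability phenotypes.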

[1] = 12 h, 1 µM, compound concentration 1 uM
[2] = 12 h, 10 µM, compound concentration 10 uM
[3] = 24 h, 1 µM, compound concentration 1 uM
[4] = 24 h, 10 µM, compound concentration 10 uM
[5] = 48 h, 1 µM, compound concentration 1 uM
[6] = 48 h, 10 µM, compound concentration 10 uM

SMILES: O=C1NC(=NCc2cccs2)SC1=Cc1ccc2ncccc2c1
- Population Apoptotic (%) [1]: 31% and 38%
- Population Fragmented Nuclei (%) [1]: 17% and 11%
- Population Healthy Nuclei (%) [1]: 65% and 76%
- Population Hoechst High Intensity Objects (%) [1]: 0%
- Population Membrane Permeable-Phenotype (%) [1]: 4% and 3%
- Population Mitochondria Different-Phenotype (%) [1]: 0%
- Population Mitotic Cells (%) [1]: 68% and 61%
- Population Normal (%) [1]: 100%
- Population Pyknosed Nuclei (%) [1]: 16% and 12%
- Population Tubulin-Different-Phenotype (%) [1]: 5% and 6%
- Total Cell Count [1]: 193 and 211
- Population Apoptotic (%) [2]: 50% and 51%
- Population Fragmented Nuclei (%) [2]: 13% and 9%
- Population Healthy Nuclei (%) [2]: 74% and 78%
- Population Hoechst High Intensity Objects (%) [2]: 0%
- Population Membrane Permeable-Phenotype (%) [2]: 2% and 4%
- Population Mitochondria Different-Phenotype (%) [2]: 0% and 1%
- Population Mitotic Cells (%) [2]: 50% and 48%
- Population Normal (%) [2]: 100%
- Population Pyknosed Nuclei (%) [2]: 12%
- Population Tubulin-Different-Phenotype (%) [2]: 34% and 20%
- Total Cell Count [2]: 190 and 238
- Population Apoptotic (%) [3]: 42% and 26%
- Population Fragmented Nuclei (%) [3]: 15% and 10%
- Population Healthy Nuclei (%) [3]: 66% and 72%
- Population Hoechst High Intensity Objects (%) [3]: 0%
- Population Membrane Permeable-Phenotype (%) [3]: 2% and 6%
- Population Mitochondria Different-Phenotype (%) [3]: 0%
- Population Mitotic Cells (%) [3]: 57% and 73%
- Population Normal (%) [3]: 100%
- Population Pyknosed Nuclei (%) [3]: 18% and 17%
- Population Tubulin-Different-Phenotype (%) [3]: 4% and 6%
- Total Cell Count [3]: 183 and 219
- Population Apoptotic (%) [4]: 69% and 61%
- Population Fragmented Nuclei (%) [4]: 10% and 12%
- Population Healthy Nuclei (%) [4]: 82% and 75%
- Population Hoechst High Intensity Objects (%) [4]: 0%
- Population Membrane Permeable-Phenotype (%) [4]: 4% and 2%
- Population Mitochondria Different-Phenotype (%) [4]: 1% and 3%
- Population Mitotic Cells (%) [4]: 30% and 38%
- Population Normal (%) [4]: 100% and 99%
- Population Pyknosed Nuclei (%) [4]: 6% and 12%
- Population Tubulin-Different-Phenotype (%) [4]: 26% and 23%
- Total Cell Count [4]: 191 and 241
- Population Apoptotic (%) [5]: 65% and 75%
- Population Fragmented Nuclei (%) [5]: 17% and 14%
- Population Healthy Nuclei (%) [5]: 65% and 68%
- Population Hoechst High Intensity Objects (%) [5]: 0%
- Population Membrane Permeable-Phenotype (%) [5]: 2% and 3%
- Population Mitochondria Different-Phenotype (%) [5]: 0%
- Population Mitotic Cells (%) [5]: 34% and 25%
- Population Normal (%) [5]: 99% and 100%
- Population Pyknosed Nuclei (%) [5]: 17%
- Population Tubulin-Different-Phenotype (%) [5]: 10% and 6%
- Total Cell Count [5]: 185 and 211
- Population Apoptotic (%) [6]: 73% and 62%
- Population Fragmented Nuclei (%) [6]: 15% and 11%
- Population Healthy Nuclei (%) [6]: 77% and 76%
- Population Hoechst High Intensity Objects (%) [6]: 0%
- Population Membrane Permeable-Phenotype (%) [6]: 0%
- Population Mitochondria Different-Phenotype (%) [6]: 0% and 2%
- Population Mitotic Cells (%) [6]: 26% and 37%
- Population Normal (%) [6]: 100%
- Population Pyknosed Nuclei (%) [6]: 7% and 11%
- Population Tubulin-Different-Phenotype (%) [6]: 30% and 28%
- Total Cell Count [6]: 201 and 239

SMILES: CCN1C(=O)N(c2c(F)c(OC)cc(OC)c2F)Cc2cnc3[nH]c(CN4CCOCC4)cc3c21 [PEMIGATINIB]
- Population Apoptotic (%) [1]: 60% and 45%
- Population Fragmented Nuclei (%) [1]: 8%
- Population Healthy Nuclei (%) [1]: 75% and 58%
- Population Hoechst High Intensity Objects (%) [1]: 0%
- Population Membrane Permeable-Phenotype (%) [1]: 3% and 8%
- Population Mitochondria Different-Phenotype (%) [1]: 1%
- Population Mitotic Cells (%) [1]: 40% and 54%
- Population Normal (%) [1]: 99% and 100%
- Population Pyknosed Nuclei (%) [1]: 15% and 33%
- Population Tubulin-Different-Phenotype (%) [1]: 13% and 14%
- Total Cell Count [1]: 220 and 246
- Population Apoptotic (%) [2]: 57% and 38%
- Population Fragmented Nuclei (%) [2]: 12% and 20%
- Population Healthy Nuclei (%) [2]: 53% and 51%
- Population Hoechst High Intensity Objects (%) [2]: 0%
- Population Membrane Permeable-Phenotype (%) [2]: 8% and 12%
- Population Mitochondria Different-Phenotype (%) [2]: 1% and 4%
- Population Mitotic Cells (%) [2]: 42% and 61%
- Population Normal (%) [2]: 100%
- Population Pyknosed Nuclei (%) [2]: 33% and 28%
- Population Tubulin-Different-Phenotype (%) [2]: 37% and 26%
- Total Cell Count [2]: 134 and 190
- Population Apoptotic (%) [3]: 72% and 67%
- Population Fragmented Nuclei (%) [3]: 8% and 7%
- Population Healthy Nuclei (%) [3]: 76% and 61%
- Population Hoechst High Intensity Objects (%) [3]: 0%
- Population Membrane Permeable-Phenotype (%) [3]: 5% and 7%
- Population Mitochondria Different-Phenotype (%) [3]: 1% and 0%
- Population Mitotic Cells (%) [3]: 27% and 32%
- Population Normal (%) [3]: 99% and 100%
- Population Pyknosed Nuclei (%) [3]: 15% and 30%
- Population Tubulin-Different-Phenotype (%) [3]: 7% and 14%
- Total Cell Count [3]: 237 and 226
- Population Apoptotic (%) [4]: 69% and 46%
- Population Fragmented Nuclei (%) [4]: 16% and 20%
- Population Healthy Nuclei (%) [4]: 57% and 50%
- Population Hoechst High Intensity Objects (%) [4]: 0%
- Population Membrane Permeable-Phenotype (%) [4]: 3% and 5%
- Population Mitochondria Different-Phenotype (%) [4]: 3%
- Population Mitotic Cells (%) [4]: 30% and 53%
- Population Normal (%) [4]: 100%
- Population Pyknosed Nuclei (%) [4]: 26% and 28%
- Population Tubulin-Different-Phenotype (%) [4]: 29% and 11%
- Total Cell Count [4]: 136 and 182
- Population Apoptotic (%) [5]: 75% and 71%
- Population Fragmented Nuclei (%) [5]: 10%
- Population Healthy Nuclei (%) [5]: 76% and 60%
- Population Hoechst High Intensity Objects (%) [5]: 0%
- Population Membrane Permeable-Phenotype (%) [5]: 5% and 3%
- Population Mitochondria Different-Phenotype (%) [5]: 0%
- Population Mitotic Cells (%) [5]: 24% and 28%
- Population Normal (%) [5]: 99%
- Population Pyknosed Nuclei (%) [5]: 13% and 28%
- Population Tubulin-Different-Phenotype (%) [5]: 5% and 8%
- Total Cell Count [5]: 240 and 232
- Population Apoptotic (%) [6]: 81% and 83%
- Population Fragmented Nuclei (%) [6]: 17% and 25%
- Population Healthy Nuclei (%) [6]: 57% and 51%
- Population Hoechst High Intensity Objects (%) [6]: 0%
- Population Membrane Permeable-Phenotype (%) [6]: 5% and 8%
- Population Mitochondria Different-Phenotype (%) [6]: 1%
- Population Mitotic Cells (%) [6]: 18% and 16%
- Population Normal (%) [6]: 100%
- Population Pyknosed Nuclei (%) [6]: 25% and 22%
- Population Tubulin-Different-Phenotype (%) [6]: 25% and 18%
- Total Cell Count [6]: 128 and 166
